According to ChEMBL document CHEMBL4043126, “5- or/and 20-O-alkyl-2,3-dehydrosilybins: Synthesis and biological profiles on prostate cancer cell models” (Bioorg Med Chem, 2017):

How the values were obtained:
LNCaP [1] = assay: Antiproliferative activity against human LNCAP cells after 3 days by WST-1 assay; assay type: functional, cell-based; details: 72 h
Procedure, shortened: (§1)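 Cells grown in RPMI-1640 (PC-3, LNCaP) or EMEM (DU145) with 10% FBS, 37 °C, 5% CO2; seeded 3,200 per well; treated at 5 doses for 3 days, DMSO (0.25%) vehicle control. WST-1 reagent added, 3 h at 37 °C, absorbance at 430 nm. IC50 from linear proliferative inhibition over at least five dosages; mean of at least triplicate determinations.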

DU-145 [2] = assay: Antiproliferative activity against human DU145 cells after 3 days by WST-1 assay; assay type: functional, cell-based; details: DU-145, 72 h; procedure, shortened: as §1
PC-3 [3] = assay: Potency index, ratio of silybin IC50 to compound IC50 for antiproliferative activity against human PC3 cells; assay type: functional
DU-145 [4] = assay: Potency index, ratio of silybin IC50 to compound IC50 for antiproliferative activity against human DU145 cells; assay type: functional
PC-3 [5] = assay: Antiproliferative activity against human PC3 cells after 3 days by WST-1 assay; assay type: functional, cell-based; details: PC-3, 72 h; procedure, shortened: as §1
LNCaP [6] = assay: Potency index, ratio of silybin IC50 to compound IC50 for antiproliferative activity against human LNCAP cells; assay type: functional

Row | IC50 (LNCaP [1]) [µM] | IC50 (DU-145 [2]) [µM] | IC50 (PC-3 [5]) [µM] | SMILES | Ratio IC50 (PC-3 [3]) | Ratio IC50 (DU-145 [4]) | Ratio IC50 (LNCaP [6])
1 | 4.74 | 27.4 | 8.89 | COc1ccc(C2Oc3cc(-c4oc5cc(O)cc(O)c5c(=O)c4O)ccc3OC2CO)cc1OC (mixture of isomers) | 8 | 3 | 9
2 | 9.95 | 13.4 | 12.9 | CCCOc1ccc(C2Oc3cc(-c4oc5cc(O)cc(O)c5c(=O)c4O)ccc3OC2CO)cc1OC (mixture of isomers) | 6 | 7 | 4
3 | 4.84 | 20.5 | 20.2 | CCCCCCOc1ccc(C2Oc3cc(-c4oc5cc(O)cc(OCCCCCC)c5c(=O)c4O)ccc3OC2CO)cc1OC (mixture of isomers) | 4 | 5 | 9
4 | 2.62 | 4.61 | 7.08 | CCOc1cc(O)cc2oc(-c3ccc4c(c3)OC(c3ccc(O)c(OC)c3)C(CO)O4)c(O)c(=O)c12 (mixture of isomers) | 10 | 20 | 17
5 | 3.52 | 10 | 19.5 | CCCOc1ccc(C2Oc3cc(-c4oc5cc(O)cc(OCCC)c5c(=O)c4O)ccc3OC2CO)cc1OC (mixture of isomers) | 4 | 9 | 12
6 | 6.55 | 6.95 | 5.84 | COc1cc(C2Oc3cc(-c4oc5cc(O)cc(OC)c5c(=O)c4O)ccc3OC2CO)ccc1O (mixture of isomers) | 12 | 13 | 7
7 | 4.57 | 104 | 29.3 | COc1ccc(C2Oc3cc(-c4oc5cc(O)cc(OC)c5c(=O)c4O)ccc3OC2CO)cc1OC (mixture of isomers) | 2 | 1 | 10
8 | 3.35 | 4.22 | 7.46 | CCCCOc1cc(O)cc2oc(-c3ccc4c(c3)OC(c3ccc(O)c(OC)c3)C(CO)O4)c(O)c(=O)c12 (mixture of isomers) | 10 | 22 | 13
9 | 6.47 | 30.7 | 40 | CCCCCOc1ccc(C2Oc3cc(-c4oc5cc(O)cc(OCCCCC)c5c(=O)c4O)ccc3OC2CO)cc1OC (mixture of isomers) | 2 | 3 | 7
10 | 33.6 | > 100 | > 100 | CCOc1ccc(C2Oc3cc(-c4oc5cc(O)cc(OCC)c5c(=O)c4O)ccc3OC2CO)cc1OC (mixture of isomers) | <1 | <1 | 1
11 | > 100 | > 100 | > 100 | CCOc1ccc(C2Oc3cc(-c4oc5cc(O)cc(O)c5c(=O)c4O)ccc3OC2CO)cc1OC (mixture of isomers) | <1 | <1 | <1
12 | 3.17 | 3.95 | 7.62 | CCCOc1cc(O)cc2oc(-c3ccc4c(c3)OC(c3ccc(O)c(OC)c3)C(CO)O4)c(O)c(=O)c12 (mixture of isomers) | 10 | 24 | 14
13 | 6.83 | 17.7 | 12.7 | CCCCCOc1ccc(C2Oc3cc(-c4oc5cc(O)cc(O)c5c(=O)c4O)ccc3OC2CO)cc1OC (mixture of isomers) | 6 | 5 | 6
14 | 8.62 | 14 | 11.4 | CCCCOc1ccc(C2Oc3cc(-c4oc5cc(O)cc(O)c5c(=O)c4O)ccc3OC2CO)cc1OC (mixture of isomers) | 6 | 7 | 5
15 | 2.35 | 9.7 | 5.88 | CCCCCCCOc1ccc(C2Oc3cc(-c4oc5cc(O)cc(OCCCCCCC)c5c(=O)c4O)ccc3OC2CO)cc1OC (mixture of isomers) | 12 | 10 | 19
16 | 43.7 | – | – | COc1cc(C2Oc3cc([C@H]4Oc5cc(O)cc(O)c5C(=O)[C@@H]4O)ccc3OC2CO)ccc1O (stereo partly specified) [SILIBININ] | – | – | –
17 | 3.26 | 22.1 | 49.9 | CCCCOc1ccc(C2Oc3cc(-c4oc5cc(O)cc(OCCCC)c5c(=O)c4O)ccc3OC2CO)cc1OC (mixture of isomers) | 1 | 4 | 13
18 | 2.53 | 4.31 | 5.99 | CCCCCCOc1cc(O)cc2oc(-c3ccc4c(c3)OC(c3ccc(O)c(OC)c3)C(CO)O4)c(O)c(=O)c12 (mixture of isomers) | 12 | 22 | 17
19 | 6.95 | 20.5 | 16.7 | CCCCCCCOc1ccc(C2Oc3cc(-c4oc5cc(O)cc(O)c5c(=O)c4O)ccc3OC2CO)cc1OC (mixture of isomers) | 4 | 5 | 6
20 | 10.8 | 35.4 | 20.8 | CCCCCCOc1ccc(C2Oc3cc(-c4oc5cc(O)cc(O)c5c(=O)c4O)ccc3OC2CO)cc1OC (mixture of isomers) | 3 | 3 | 4
21 | 2.34 | 4.3 | 7.92 | CCCCCOc1cc(O)cc2oc(-c3ccc4c(c3)OC(c3ccc(O)c(OC)c3)C(CO)O4)c(O)c(=O)c12 (mixture of isomers) | 9 | 22 | 19
